Screens from PubChem BioAssay.
Most compounds without a hit are left out; they make up all but 6.7% or so of the library.
T cruzi inh: inhibitors of intracellular T. cruzi growth, primary screen, luminescence, NIH3T3 host cells; T. cruzi beta-gal in NIH3T3, 90 h; inhibition, % (no concentration beside the values); hit rate 1.4% among 300,000; AID 1885, 2009;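 active = mean inhibition across valid replicates above about 55%, limit read from the data; inconclusive = mean below that limit but half or more replicates reach it; inactive = mean below it, under half of replicates reach it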;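 also: signal also drops with host cell toxicity which is not excluded here; 0% = plate median of DMSO wells and 100% = zero luminescence signal; higher percent means less beta-gal luminescence so fewer parasites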
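assay system = mouse NIH/3T3 fibroblasts infected with β-gal-expressing T. cruzi Tulahuen C4 | input = 5,000 NIH/3T3 host cells per well | buffer or medium = DMEM plus 2% FBS | timing = 3 h host attachment, then at least 90 h co-culture | measured by = GalScreen luminescence, 60 min | evaluation = luminescence reflecting intracellular parasite burden, expressed as percent inhibition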
GRIN3A LBD mod: binders of NR3A ligand-binding domain, primary screen, biophysical, differential scanning fluorimetry, uHTS; NR3A LBD differential scanning fluorimetry, Tm shift; 0% = protein alone, 100% = glycine-bound protein; Tm shift relative to glycine control, % at 25 µM; hit rate 2.5% among 340,000;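 active = melting temperature shift of at least 10% of the positive control shift, at one fixed dose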
Beta cell apopt: inhibitors of cytokine-induced beta cell apoptosis, primary screen, luminescence | protection from apoptosis, % (test concentration not listed) | INS-1E cytokine-induced death, ATP luminescence, 48 h; percent of positive-control rescue, neutral wells zero | hit rate 0.8% among 300,000;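 active = Every replicate reaches about 75%, or at least half do and their mean reaches it too, limit read from the data; inconclusive = At least half of replicates reach the limit but their mean does not; inactive = Under half of replicates reach the limit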;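 also: 0% = cytokine-treated negative control wells and 100% = positive control rescue; higher means more ATP so stronger rescue from cytokine killing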
CSC inhib: cancer stem cell viability inhibitors, primary screen, luminescence; cancer stem cell-like cells viability; hit rate 1.1% among 300,000; inhibition, % at 7.5 µM; in the data active = inhibition above about 75%; inconclusive = no clear call, values can overlap the other calls; tested in HMLE shEcad cells
PREPL inhibitor: PREPL enzyme inhibitors, primary screen, biochemical, fluorescence polarization | Prolyl endopeptidase-like (Homo sapiens), Q4J6C6 | recombinant PREPL, fluorescence polarization activity-based probe | inhibition, % at 5.96 µM | hit rate 0.68% among 320,000 | AID 2751, 2010; in the data active = inhibition above about 43%;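 also: 0% = enzyme with DMSO and 100% = wells lacking enzyme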
Target sequence (Q4J6C6 whole entry, looked up): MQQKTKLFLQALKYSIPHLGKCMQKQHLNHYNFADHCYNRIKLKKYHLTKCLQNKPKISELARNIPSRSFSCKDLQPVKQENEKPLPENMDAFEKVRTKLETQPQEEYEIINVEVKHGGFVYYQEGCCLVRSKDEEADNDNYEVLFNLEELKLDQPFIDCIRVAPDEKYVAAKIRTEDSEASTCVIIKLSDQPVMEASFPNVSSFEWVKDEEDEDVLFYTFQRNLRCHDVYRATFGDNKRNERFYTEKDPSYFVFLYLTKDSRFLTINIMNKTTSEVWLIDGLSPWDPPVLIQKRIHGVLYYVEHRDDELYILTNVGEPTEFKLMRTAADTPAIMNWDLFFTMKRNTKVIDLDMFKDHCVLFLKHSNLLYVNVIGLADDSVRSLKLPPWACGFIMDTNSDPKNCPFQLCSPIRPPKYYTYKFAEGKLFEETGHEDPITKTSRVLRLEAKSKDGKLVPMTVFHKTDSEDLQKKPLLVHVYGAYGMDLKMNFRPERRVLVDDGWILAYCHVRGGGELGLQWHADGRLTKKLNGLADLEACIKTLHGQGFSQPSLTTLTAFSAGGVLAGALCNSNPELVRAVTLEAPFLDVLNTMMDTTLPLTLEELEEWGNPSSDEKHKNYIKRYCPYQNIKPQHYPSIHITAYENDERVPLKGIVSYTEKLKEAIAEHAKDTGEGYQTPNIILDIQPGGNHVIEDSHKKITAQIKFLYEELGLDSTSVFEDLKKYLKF
CHOP inh: inhibitors of CHOP promoter induction, primary screen, cell-based, unfolded protein response, luciferase reporter; CHO-K1 CHOP-promoter luciferase, tunicamycin-induced, 15-18 h; inhibition, % at 10 µM; hit rate 3.8% among 220,000; AID 2732, 2010;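 active = compounds that reduced the stress-induced luciferase reporter signal by more than about 70% of percent inhibition, limit read from the data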;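 also: 0% = tunicamycin plus vehicle and 100% = wells without tunicamycin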
CHOP confirm: retest of CHOP induction inhibitors, confirmation, cell-based; shares compounds with CHOP inh; hit rate 45% among 2,100; inhibition, % at 10 µM; CHO-CHOP promoter luciferase reporter, tunicamycin-induced, luminescence;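 active = mean of three repeat readings of reporter signal inhibition above a set limit, cut at about 70% in these data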;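 also: 0% = tunicamycin plus vehicle and 100% = wells lacking tunicamycin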
* = called active by the depositor; ? = inconclusive; . = not tested or not shown.

SMILES	T cruzi inh	GRIN3A LBD mod	Beta cell apopt	CSC inhib	PREPL inhibitor	CHOP inh	CHOP confirm
COc1ccccc1CNC(=O)C1CCC(CNS(=O)(=O)c2ccc(F)cc2)CC1 (centres undefined)	-3	-6	-3	-2	3	.	.
Clc1ccc(-c2n[nH]c3c2CCC3)cc1Cl	-1	-4	2	-14	-86	98*	63
COc1ccc(NC(=O)/C(Cl)=C(/Cl)S(=O)(=O)Cc2ccc(C)cc2)cn1	3	-2	.	.	.	.	118*
O=[N+]([O-])c1cc(S(=O)(=O)C(F)(F)F)ccc1Sc1nc2ccccc2s1	48	-25	-5	101*	0	107*	-28
CCn1ccc(C(=O)Nc2ccccc2SC)n1	-1	-1	-1	-2	-1	-27	.
Cc1ccc(CN(C)C(=O)COc2ccc(S(=O)(=O)N3CCCC3)cc2[N+](=O)[O-])c(C)c1	.	-3	-2	.	2	.	.
O=C(NCCNS(=O)(=O)c1ccccc1Cl)c1cc(OCC(F)(F)F)ccc1OCC(F)(F)F	-8	0	-7	8	5	-3	.
COc1ccc(C(C)=O)cc1COC(=O)CSCC(=O)Nc1ccc(C)cc1	-5	0	-6	5	-36	.	.
CSc1ncccc1C(=O)Nc1cccc(S(=O)(=O)N(C)c2ccccc2)c1	.	-6	5	.	15	.	.
CC1=NOC(=O)/C1=C\c1ccc(-c2cccc(Cl)c2)o1	-22	-3	-13	63	18	102*	-52
Cc1ccc(NC(=O)c2ccc(C#CC3(O)CCCCC3)cc2)cc1C	?	-1	3	.	6	101*	106*
Cc1ccc2sc(N(CCCN(C)C)C(=O)c3nc4ccccc4s3)nc2c1C	50	-1	-8	-5	15	104*	96*
CC(C)(C)NC(=O)C1Cc2ccccc2CN1 (centres undefined)	-2	0	-2	-9	11	16	.
O=S1(=O)C=C(Sc2nnc(-c3ccccc3)o2)c2ccccc21	63*	8	105*	108*	2	.	125*
Fc1ccc(NC(=S)Nc2ccccc2OC(F)F)cc1Cl	-15	5	6	.	12	8	.
O=C(Cn1c(CSc2ccccc2)nc2ccccc21)Nc1ccccc1	.	.	.	.	.	31	.
COc1ccc(CC(=O)NNC(=O)c2ccc(Br)o2)cc1	6	-1	0	.	24	.	.
O=C(Cc1csc(Nc2nc(=S)[nH]c3ccccc23)n1)N1CCN(c2cccc(Cl)c2)CC1	27	2	4	12	-15	103*	38
COc1cc(C(=O)OCC(=O)NC2CC2)ccc1OCCC(C)C	.	-1	-1	.	11	.	.
Cc1ccc(-n2nnnc2CCl)cc1	-6	0	.	.	.	108*	-50
O=C(Nc1ccc(N2CCCC2)c(Cl)c1)c1ccc([N+](=O)[O-])o1	.	-2	.	.	.	-29	.
Cc1ccc(C)c(NC(=O)Cn2nnc(-c3ccc(N4CCOCC4)cc3)n2)c1	-31	3	-1	8	22	-3	.
COc1ccc(-c2cc(C(F)(F)F)nc(SCC(=O)Nc3ccc4c(c3)OCO4)n2)cc1	-9	-4	12	0	4	99*	66
CC(NC(=O)CCn1nc(-c2ccc(Cl)cc2)ccc1=O)c1ccccc1 (centres undefined)	-8	-4	5	0	-6	4	.
Cc1cccc(Cn2cc(/C=C/[N+](=O)[O-])c3ccccc32)c1	39	-6	-1	109*	4	102*	-28
SMILES	T cruzi inh	GRIN3A LBD mod	Beta cell apopt	CSC inhib	PREPL inhibitor	CHOP inh	CHOP confirm
Cc1cc(NC(=O)COc2coc(CN3CCN(c4ccccc4F)CC3)cc2=O)no1	2	-1	.	-8	1	.	.
Cc1ccc(C2CN(C)C3(C(=O)Nc4ccccc43)C23COc2ccccc2C3=O)cc1 (centres undefined)	27	-3	-9	10	3	107*	88*
CCOC(=O)COc1ccc(/C=C/[N+](=O)[O-])c(OCC(=O)OCC)c1	11	0	10	6	7	111*	-96
C=CCOc1c(Br)cc(/C=N/n2c(CC)n[nH]c2=S)cc1Br	-20	-11	-1	28	-6	107*	-7
O=C(N/N=C/c1ccccc1Cl)c1n[nH]c2c1CCCC2	-17	-1	25	33	10	107*	83*
FC(F)Sc1ccc(NC(=S)NCC2CCCCC2)cc1	23	31*	11	48	6	106*	15
CCc1cc(-c2n[nH]c(C)c2Oc2ccc(C(C)C)cc2)c(O)cc1O	38	32*	-3	113*	23	113*	114*
Cc1ccc(C(=O)N/N=C\c2ccc(-c3ccc([N+](=O)[O-])cc3)o2)cn1	11	-2	-10	1	13	14	.
COc1cc(/C=C(\C#N)c2ccccn2)ccc1OCC(=O)Nc1c(Cl)cccc1Cl	.	0	7	-10	-7	4	.
NC(=S)n1[nH]c(-c2ccc([N+](=O)[O-])cc2)c(N=Nc2ccc(Cl)cc2)c1=O	.	28*	.	.	.	107*	114*
COc1cccc(N(C(=O)CS(=O)CC(=O)Nc2ccc(F)cc2)C(C(=O)NC2CCCCC2)c2cccs2)c1 (centres undefined)	-5	-1	-1	-6	7	100*	51
CS(=O)(=O)c1ncc(Cl)c(C(=O)Nc2ccc(N3CCOCC3)cc2)n1	42	0	-6	?	16	.	117*
CCOc1ccc(C(=O)NCC(=O)OCc2nnc(-c3ccccc3)o2)cc1OCC	.	1	2	.	7	.	.
NNC(=O)CCN(Cc1ccco1)S(=O)(=O)c1ccc(Cl)cc1	-6	0	2	-6	-20	-1	.
COc1cccc(OCCSc2nc(C)c(Cc3ccccc3)c(=O)[nH]2)c1	13	-2	1	2	-2	99*	-76
Fc1ccc(-c2nn(-c3ccccc3)cc2CNCc2ccccc2)cc1	?	-8	11	-11	-34	101*	123*
O=C(Nc1ccccc1NC(=O)c1ccccc1Cl)c1ccccc1Cl	3	2	-8	-20	-10	.	.
CC(C)(O)[C@@H]1CC[C@@](C)(C2CC[C@]3(C)C2[C@H](O)CC2[C@@]4(C)CC[C@H](O)C(C)(C)C4[C@@H](O[C@H]4O[C@@H](CO)[C@H](O)[C@@H](O)[C@@H]4O[C@@H]4O[C@H](CO)[C@@H](O)[C@H](O)[C@H]4O)C[C@]23C)O1 (stereo in doubt)	.	-1	-8	-13	1	.	.
